Source: ChEMBL document CHEMBL4513216, “Probing the Open Global Health Chemical Diversity Library for Multistage-Active Starting Points for Next-Generation Antimalarials” (ACS Infect Dis, 2020)

Experiment: Toxicity liver stage against HepG2, at 10uM
Assay type: cell-based
Set-up: test concentration 10 uM, cell line HepG2-A16-CD81EGFP
Conditions: human, HepG2-A16-CD81EGFP cells; read-out: INHIBITION
Summary of the method: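 Uninfected HepG2-A16-CD81EGFP cells, 3 × 10^3 per well, 1536-well, plated on prespotted compound at 10 μM final, parasite-free screening media added to match infected plates; puromycin 10 μM positive, DMSO 0.5% negative; run in parallel with 48 h PbLuc assay at 37 °C, 5% CO2; viability by CellTiter-Glo luminescence, normalized to controls.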

Row | SMILES | cytotoxicity at 10 µM [%]
1 | COC(=O)C1CCN(C(=O)CN2CCN(c3cccc(C)c3)CC2)CC1 | -17.5
2 | COc1ccc(NC(=O)Nc2c(O)c3ccccc3oc2=O)cc1 | -9.87
3 | CCOc1nc2cnccc2n(CC(=O)NCCc2ccccc2)c1=O | -6.29
4 | Cc1nn(C)cc1CN1CCCCCC1c1ccccc1Cl (configuration not stated) | 7.49
5 | Cc1cnc2n(c1=O)C(CC(=O)NCc1ccco1)CS2 (configuration not stated) | -5.52
6 | O=S(=O)(c1cccnc1)N1CCN(Cc2nc(-c3ccco3)cs2)CC1 | 5.94
7 | COc1ncccc1C(=O)N1CC(c2nc(-c3ccccn3)no2)C1 | 3.19
8 | CSCC(C)(O)CNS(=O)(=O)Cc1ccc(F)cc1 (configuration not stated) | -1.12
9 | CN(C)CC(=O)N1CCC2(CC1)CN(Cc1ccccc1)C2 | 5.03
10 | O=C(c1ccco1)N1CCC2(CCC(=O)N2Cc2ccccc2)CC1 | 7.59
11 | CCCNC(=O)CSc1nnc2[nH]c(=O)cc(CC)n12 | -17.3
12 | Cn1c(C(F)(F)F)nn(CCNC(=O)NCc2ccccc2)c1=O | -27.3
13 | Cc1cc(=O)n(CC(=O)NCC2CCCO2)c(-c2cccc(Cl)c2)n1 (configuration not stated) | -11
14 | NC(=O)CN1CCC(c2csc(Nc3cnccn3)n2)CC1 | -2.19
15 | Cc1cc(C)nc(Nc2nccnc2C2CCCN(CCO)C2)n1 (configuration not stated) | -0.0399
16 | COc1ncc(CN2C[C@@H]3C[C@@H](O)CN3C[C@@H]2Cc2ccccc2)cn1 | -6.86
17 | CCC(=O)NC(Cc1cc(N(C)C)nc(C2CC2)n1)c1ccccc1 (configuration not stated) | 0.301
18 | O[C@H]1CCN(CCCOc2ccccc2F)C[C@@]12CCCO2 | 1.14
19 | Cc1nc(C2CCN(C(=O)c3ccn(C)n3)CC2)c2sccn12 | -4.66
20 | CN(C)S(=O)(=O)N1CCCC1c1cccc(-n2ccnc2)n1 (configuration not stated) | -3.75
21 | Cc1ncsc1CN1CC[C@](C)(O)[C@@H](Oc2cccc(F)c2)C1 | -14.8
22 | CC(=O)N1CCCC(c2ccc(Nc3nc(C)cc(C)n3)cn2)C1 (configuration not stated) | -4.09
23 | Cc1ccc(O)c(CNc2cccc(CN3CCSCC3)c2)n1 | -7.94

Row | SMILES | cytotoxicity at 10 µM [%]
24 | COc1ccc(-c2nc(CSC3CCCCNC3=O)co2)cc1 (configuration not stated) | 20.9
25 | CCc1ccsc1C(=O)N(C)CCc1ccncc1 | -0.386
26 | CCn1cc(C(=O)NCC2(C(N)=O)CCOCC2)c2ccccc21 | 0.969
27 | N#CCCn1cnc2c(Br)cccc2c1=O | 4.65
28 | CCC(C)C(=O)N(C)Cc1cc(F)ccc1N1CCC(OC)CC1 (configuration not stated) | -5.41
29 | O=C1CCN(C(=O)C2(c3ccc(Br)cc3)CC2)CCN1 | 1.56
30 | Cc1nn(C)c(Cl)c1C1CCCN1CC(=O)N1CCOCC1 (configuration not stated) | 3.41
31 | COc1ccccc1C(CNC(=O)NCc1cc[nH]n1)N1CCCC1 (configuration not stated) | -0.634
32 | CSC(C)(C)CNC(=O)NC1CCN(CC(F)F)CC1 | -5.12
33 | CCNC(=O)CCC(=O)NC1(c2cccc(Br)c2)CC1 | 8.64
34 | CCc1nnc(CN2CCC(c3nc4cc(Cl)ccc4o3)CC2)o1 | -0.956
35 | CC(CNC(=O)c1cc(Cl)ccc1F)N1CCCC1 (configuration not stated) | -4.43
36 | COc1cccnc1NC(=O)COc1ccc(F)cc1F | 8.68
37 | O=C(NC1CCC(C(=O)N2CCSCC2)CC1)N1CCC1 (configuration not stated) | 12.7
38 | O=C(NCCc1nnc2n1CCC2)NCC1(c2ccccc2F)CC1 | 0.833
39 | COc1ccc(CNC(=O)NC2CCN(C)CC2)c(C(F)(F)F)c1 | -12.2
40 | CC(C)N(C)C(=O)C1CCN(Cc2cc3c(cc2O)CCC3)CC1 | 6.15
41 | CCc1nn(C)c2[nH]nc(NC(=O)c3ccccc3COC)c12 | 6.16
42 | O=C(Nc1ccc(F)cc1)N(CCC(F)(F)F)C[C@H](O)CO | -7.8
43 | CC(C)CSCCCNC(=O)C1CCOC1 (configuration not stated) | -5.81
44 | Cn1nccc1NCc1cc2cc(F)ccc2o1 | 8.57
45 | Cc1ccc(C)c(OCc2nnc(SCC3CCCN(C)C3)o2)c1 (configuration not stated) | 5.24
46 | CCC(CNC(=O)c1cc(OC)ccc1Br)N1CCc2ccccc2C1 (configuration not stated) | -6.78

Row | SMILES | cytotoxicity at 10 µM [%]
47 | CN(C(=O)c1cccc(C(=O)NCC(F)(F)F)c1)c1ccccc1 | -14.8
48 | Cc1cccc(N2CCOCC3(C2)CN(c2cncnc2)C(=O)CO3)n1 (configuration not stated) | 5.88
49 | O=C(c1cc(C2CC2)on1)N1CC[C@]2(C[C@H](Oc3cccnc3)CO2)C1 | -9.63
50 | CC(=O)N1CCC(n2nccc2-c2cnc(N3CCCC3)nc2)CC1 | -0.00173
51 | CO[C@H]1C[C@@H](O)C12CCN(CCCOc1ccc(C(N)=O)cc1)CC2 | -5.66
52 | CNc1ccc(C)cc1C(=O)N1CCCC2(CCNC2)C1 (configuration not stated) | -6.63
53 | CCC(C)Nc1ccc(-c2nc(-c3cccc(OC)c3OC)no2)cn1 (configuration not stated) | 24.8
54 | N#Cc1c(N)nc2c(c1-c1c[nH]nc1C1CCCCC1)CNCC2 | 0.787
55 | CC(C)CCn1cc(C(C(=O)O)N2CCCN(C3CCCC3)CC2)cn1 (configuration not stated) | -5.84
56 | COCCCN1CC2(CCC1=O)CCN(Cc1cc(C)no1)CC2 | 4.08
57 | Cc1c(C(=O)N2CCC3(CCC(=O)N(CCN(C)C)C3)CC2)ccn1C | -4.06
58 | CS(=O)(=O)c1ccc(CN2CCCCC2c2cccc(F)c2)cc1 (configuration not stated) | -17.4
59 | Cn1cc(CN2CCC(CCC(=O)Nc3ccccc3Cl)CC2)cn1 | -2.98
60 | Cc1nccn1CCC1CCN(C(=O)C2CC3(CCNCC3)CN2)CC1 (configuration not stated) | -1.64
61 | O=C(O)C1(Oc2ccc3ccccc3c2)CCN(c2ccncc2)CC1 | 0.542
62 | COCC(=O)N1CCc2cccc(S(=O)(=O)N3CCOCC3)c2C1 | -5.42
63 | Cc1cc(-c2cc(-c3cc(CC(=O)O)cs3)nc(N)c2C#N)oc1C | -6.25
64 | O=C(c1cncc(NCC2COc3ccccc3C2)n1)N1CCCC1 (configuration not stated) | -6.53
65 | Cc1cccc2[nH]c(C3CCN(C(=O)c4cccnn4)CC3)nc12 | 11.2
66 | COC1CCCN(C2CCN(c3cccc(-c4csc(C)n4)c3)CC2)C1 (configuration not stated) | 0.929
67 | CC(=O)NCC(=O)N1Cc2c(-c3cccc(C)c3)nc(N)nc2C1C (configuration not stated) | 7.66
68 | Cc1c(Cn2c(=O)cnc3ccccc32)cnn1C | -0.473
69 | CSc1nccc(-c2cccc(-c3ccn(CC4COCCO4)n3)c2)n1 (configuration not stated) | -7.92

Row | SMILES | cytotoxicity at 10 µM [%]
70 | c1cc(C2CCN(c3ncnc4c3CCNCC4)CC2)ccn1 | 8.33
71 | COC(=O)N1CCN(Cc2ccccc2Cl)CC1 | -0.227
72 | CCCC1(CO)CCCN(C(=O)CCCn2nc(C)cc2C)C1 (configuration not stated) | -9.53
73 | COCCN(Cc1cnn(C)c1)CC1CCN(C(C)C)CC1 | -9
74 | COCC(O)CNC(=O)c1coc(COc2ccc3sc(C)nc3c2)n1 (configuration not stated) | 10.8
75 | Cc1ccc(CN2CCC(c3nnc(CN4CCCCC4)n3C)CC2)o1 | -5.1
76 | CCn1cc(CN2CCCn3nc(CCC(=O)NCCO)cc3C2)cn1 | -18.2
77 | COc1ccc(OCc2nc(C(=O)N3CC(O)C3)co2)cc1 | -9.29
78 | Cn1c(=O)c2cc(C(=O)NCCOc3ccccc3)ccc2n(C)c1=O | -4.69
79 | Cc1cc(Br)c(O)c(-c2nc(N3CCOCC3)sc2C)c1 | 74.4
80 | CNC(=O)C1(c2cnccn2)CCCN1C(=O)c1ccn(C)n1 (configuration not stated) | -5.15
81 | c1ccc(-c2nnc3n2CCN(Cc2ccc4c(c2)OCCO4)C3)cc1 | 7.66
82 | O=C(CCCN1CCOC1=O)Nc1cnn(-c2ccccc2Cl)c1 | -4.56
83 | O=C(CCc1cccc(Cl)c1Cl)N1CCOCC1c1ncon1 (configuration not stated) | -2.33
84 | CC(C)c1ncc2c(n1)CN(Cc1nc(-c3cccnc3)no1)CC2 | -18.7
85 | COCCOc1cccc(C(=O)N2CCCC(n3ccnc3)C2)c1 (configuration not stated) | -17.1
86 | CC(C)n1cc(CN2CCCN(C(=O)CN3CCCC3=O)CC2)cn1 | -27.5
87 | Cc1cnn(CC(=O)N2CCCN(Cc3cnn(C(C)C)c3)CC2)c1 | -12.3
88 | Cc1ncsc1C(=O)N(Cc1ccccc1)C1CC1 | -6.48
89 | CC(NC(=O)CCCc1nc(C(C)(C)C)no1)c1ccccn1 (configuration not stated) | -5.81
90 | CCOc1ccccc1OC1CCN(C(=O)c2c[nH]nn2)CC1 | -2.48
91 | COc1ccc2c(c1)CCN2Cc1nc2c(cnn2C)c(=O)[nH]1 | -10.3
92 | CN(Cc1ccsc1)C(=O)Nc1ccc(N(C)C)nc1 | -3.08

Row | SMILES | cytotoxicity at 10 µM [%]
93 | CCCc1n[nH]c(C2CN(C(=O)c3cc4c(s3)CCC4)CCO2)n1 (configuration not stated) | -10.1
94 | CN1CCOC(CNCc2coc(-c3ccc(Cl)cc3)n2)C1 (configuration not stated) | -9.99
95 | CCN(CC)C(CNC(=O)c1c(C)noc1C(C)C)c1ccsc1 (configuration not stated) | -12.2
96 | Fc1ccc(-c2nc(CN3CCCC3Cn3cncn3)co2)cc1F (configuration not stated) | -5.58
97 | Cc1cc(C)n(C2CN(CC(O)c3cc(F)ccc3F)C2)n1 (configuration not stated) | -15.1
98 | CC(C)c1nc(CN(C)C2CCN(CCS(C)(=O)=O)C2)no1 (configuration not stated) | -13.4
99 | NC(=O)CN1CCCN(C(=O)Cc2cccc(C(F)(F)F)c2)CC1 | -3.05
100 | CNc1snc(C)c1C(=O)N1CCCC(n2ccnc2)C1 (configuration not stated) | -13.8
101 | CC(C)c1nc(C2CCCN2Cc2cc(=O)n(C)c(=O)n2C)no1 (configuration not stated) | -10.7
102 | c1nc(N2CCOC(Cn3cncn3)C2)c2cc[nH]c2n1 (configuration not stated) | -7.97
103 | Cc1ccc(CC(=O)N2CCCC2Cn2nc(C)cc2C)cn1 (configuration not stated) | -9.24
104 | CC(Cn1cccn1)NCc1csc(COc2ccc(F)cc2)n1 (configuration not stated) | 5.84
105 | CN(C)S(=O)(=O)c1ccc(CN2CCCC2c2ccccc2)o1 (configuration not stated) | -5.72
106 | Cc1cnn(CC2CN(Cc3nnc(C4CC4)o3)CCO2)c1 (configuration not stated) | -11.8
107 | Cc1nc(CN2CCN(Cc3nccn3C)CC2)no1 | 3.44
108 | Cc1cc(NC(=O)CN2CCOC(Cn3cccn3)C2)n(C)n1 (configuration not stated) | 5.56
109 | COc1c(CNCCNC(=O)c2cccc(C)c2)c(C)nn1C | -6.64
110 | CCc1ccc(CN2CCC3(CC2)CNC(=O)CO3)o1 | -16.5
111 | CC[C@H](N)Cn1nc(-c2cccs2)oc1=O | 1.75
112 | Cc1cc(C(=O)N2CCCC3(COCCN(c4ncccn4)C3)C2)[nH]n1 (configuration not stated) | -3.58
